# In ChEMBL document CHEMBL1154185 (J Med Chem, 2009):
# Tested on: not listed separately
# Assay: Growth inhibition of human WI38 cells after 72 hrs by MTT assay
# Format: cell-based
# Conditions: WI-38, 72 h
# In short: (§1)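 Cells plated 24 h in 96-well plates (10,000-40,000 cells/mL by cell type) in MEM (5% or 10% heat-inactivated FBS; with 100 μM non-essential amino acids for WI-38 and NHDF) or RPMI 10% FBS (A549), then exposed 72 h to compound up to 100 μM; MTT reduction read at 570 nm (reference 630 nm); sextuplicate.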
row,Compound,IC50 [µM]
1,CC(=O)O[C@H]1C=C2CCN3Cc4cc5c(cc4[C@H]([C@@H]1O)[C@@H]23)OCO5,88.5
2,COC1=C[C@@H]2CCN3Cc4cc5c(cc4[C@@H]([C@H]23)[C@@H]1O)OCO5 [AMARBELLISINE],> 100
3,COc1cc2c(cc1O)[C@@H]1[C@H](O)[C@@H](O)C=C3CCN(C2)[C@H]31 [PSEUDOLYCORINE],44
4,C1=C2CCN3Cc4cc5c(cc4[C@H]([C@@H]4O[C@H]14)[C@@H]23)OCO5,28.6
5,c1cc2c3c(c1)-c1cc4c(cc1CN3CC2)OCO4 [ANHYDROLYCORINE],30.1
6,O[C@H]1[C@H]2c3cc4c(cc3CN3CCC(=C[C@@H]1Cl)[C@H]23)OCO4,46

# Tested on: NHDF
# Assay: Growth inhibition of human NHDF after 72 hrs by MTT assay
# Format: cell-based
# Conditions: not given
# In short: as §1
row,Compound,IC50 [µM]
1,CC(=O)O[C@H]1C=C2CCN3Cc4cc5c(cc4[C@H]([C@@H]1O)[C@@H]23)OCO5,> 100
2,COC1=C[C@@H]2CCN3Cc4cc5c(cc4[C@@H]([C@H]23)[C@@H]1O)OCO5 [AMARBELLISINE],> 100
3,COc1cc2c(cc1O)[C@@H]1[C@H](O)[C@@H](O)C=C3CCN(C2)[C@H]31 [PSEUDOLYCORINE],66.9
4,C1=C2CCN3Cc4cc5c(cc4[C@H]([C@@H]4O[C@H]14)[C@@H]23)OCO5,9.3
5,c1cc2c3c(c1)-c1cc4c(cc1CN3CC2)OCO4 [ANHYDROLYCORINE],26.6
6,O[C@H]1[C@H]2c3cc4c(cc3CN3CCC(=C[C@@H]1Cl)[C@H]23)OCO4,72.1

# Tested on: A549
# Assay: Growth inhibition of proapoptotic stimuli-resistant human A549 cells after 72 hrs by MTT assay
# Format: functional, cell-based
# Conditions: Homo sapiens, A549, 72 h
# In short: as §1
row,Compound,IC50 [µM]
1,O[C@@H]1CC=C2CCN3Cc4cc5c(cc4[C@H]1[C@@H]23)OCO5 [CARANINE],> 10
2,CC(=O)O[C@H]1[C@H]2c3cc4c(cc3CN3CCC(=C[C@@H]1O)[C@H]23)OCO4,> 10
3,O[C@H]1[C@H]2c3cc4c(cc3CN3CCC(=C[C@H]1O)[C@H]23)OCO4,> 10
4,O=C1c2cc3c(cc2[C@@H]2[C@H](O)[C@@H](O)C[C@H]4CCN1[C@H]42)OCO3,> 10
5,CC(=O)O[C@H]1C=C2CCN3Cc4cc5c(cc4[C@H]([C@@H]1O)[C@@H]23)OCO5,> 10
6,COC1=C[C@@H]2CCN3Cc4cc5c(cc4[C@@H]([C@H]23)[C@@H]1O)OCO5 [AMARBELLISINE],7.2
7,C1=C2CCN3Cc4cc5c(cc4[C@H]([C@@H]4O[C@H]14)[C@@H]23)OCO5,3.4
8,c1cc2c3c(c1)-c1cc4c(cc1CN3CC2)OCO4 [ANHYDROLYCORINE],4.5
9,O[C@H]1[C@H]2c3cc4c(cc3CN3CCC(=C[C@@H]1Cl)[C@H]23)OCO4,3.8

# Tested on: not listed separately
# Assay: Growth inhibition of proapoptotic stimuli-sensitive human Hs683 cells after 72 hrs by MTT assay
# Format: functional, cell-based, Hs 683
# Conditions: Homo sapiens, Hs 683, 72 h
# In short: (§2)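 MTT assay. Cells were plated at 10,000–40,000 cells/mL and left 24 h to attach, then exposed to compound for 72 h (untreated controls). Formazan was read at 570 nm (reference 630 nm). Tested up to 10 μM (first panel) or up to 100 μM (second panel). Sextuplicate. U373 grown in MEM + 5% FBS; Hs683, SK-MEL-28 and B16F10 in RPMI + 10% FBS.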
row,Compound,IC50 [µM]
1,O[C@@H]1CC=C2CCN3Cc4cc5c(cc4[C@H]1[C@@H]23)OCO5 [CARANINE],> 10
2,CC(=O)O[C@H]1[C@H]2c3cc4c(cc3CN3CCC(=C[C@@H]1O)[C@H]23)OCO4,> 10
3,O[C@H]1[C@H]2c3cc4c(cc3CN3CCC(=C[C@H]1O)[C@H]23)OCO4,> 10
4,O=C1c2cc3c(cc2[C@@H]2[C@H](O)[C@@H](O)C[C@H]4CCN1[C@H]42)OCO3,> 10
5,CC(=O)O[C@H]1C=C2CCN3Cc4cc5c(cc4[C@H]([C@@H]1O)[C@@H]23)OCO5,> 10
6,COC1=C[C@@H]2CCN3Cc4cc5c(cc4[C@@H]([C@H]23)[C@@H]1O)OCO5 [AMARBELLISINE],8.3
7,COc1cc2c(cc1O)[C@@H]1[C@H](O)[C@@H](O)C=C3CCN(C2)[C@H]31 [PSEUDOLYCORINE],7.9
8,C1=C2CCN3Cc4cc5c(cc4[C@H]([C@@H]4O[C@H]14)[C@@H]23)OCO5,3.3
9,c1cc2c3c(c1)-c1cc4c(cc1CN3CC2)OCO4 [ANHYDROLYCORINE],7.1
10,O[C@H]1[C@H]2c3cc4c(cc3CN3CCC(=C[C@@H]1Cl)[C@H]23)OCO4,3.1

# Tested on: not listed separately
# Assay: Growth inhibition of proapoptotic stimuli-resistant human OE21 cells after 72 hrs by MTT assay
# Format: functional, cell-based
# Conditions: Homo sapiens, OE21, 72 h
row,Compound,IC50 [µM]
1,O[C@@H]1CC=C2CCN3Cc4cc5c(cc4[C@H]1[C@@H]23)OCO5 [CARANINE],> 10
2,CC(=O)O[C@H]1[C@H]2c3cc4c(cc3CN3CCC(=C[C@@H]1O)[C@H]23)OCO4,> 10
3,O[C@H]1[C@H]2c3cc4c(cc3CN3CCC(=C[C@H]1O)[C@H]23)OCO4,> 10
4,O=C1c2cc3c(cc2[C@@H]2[C@H](O)[C@@H](O)C[C@H]4CCN1[C@H]42)OCO3,> 10
5,CC(=O)O[C@H]1C=C2CCN3Cc4cc5c(cc4[C@H]([C@@H]1O)[C@@H]23)OCO5,> 10
6,C1=C2CCN3Cc4cc5c(cc4[C@H]([C@@H]4O[C@H]14)[C@@H]23)OCO5,8.5
7,c1cc2c3c(c1)-c1cc4c(cc1CN3CC2)OCO4 [ANHYDROLYCORINE],8.8
8,O[C@H]1[C@H]2c3cc4c(cc3CN3CCC(=C[C@@H]1Cl)[C@H]23)OCO4,9.6

# Tested on: not listed separately
# Assay: Growth inhibition of human WS1 cells after 72 hrs by MTT assay
# Format: cell-based
# Conditions: WS1, 72 h
# In short: as §1
row,Compound,IC50 [µM]
1,CC(=O)O[C@H]1C=C2CCN3Cc4cc5c(cc4[C@H]([C@@H]1O)[C@@H]23)OCO5,> 100
2,COC1=C[C@@H]2CCN3Cc4cc5c(cc4[C@@H]([C@H]23)[C@@H]1O)OCO5 [AMARBELLISINE],97.6
3,COc1cc2c(cc1O)[C@@H]1[C@H](O)[C@@H](O)C=C3CCN(C2)[C@H]31 [PSEUDOLYCORINE],79.1
4,C1=C2CCN3Cc4cc5c(cc4[C@H]([C@@H]4O[C@H]14)[C@@H]23)OCO5,36.8
5,c1cc2c3c(c1)-c1cc4c(cc1CN3CC2)OCO4 [ANHYDROLYCORINE],23.7
6,O[C@H]1[C@H]2c3cc4c(cc3CN3CCC(=C[C@@H]1Cl)[C@H]23)OCO4,> 100

# Tested on: not listed separately
# Assay: Growth inhibition of proapoptotic stimuli-resistant human U373 cells after 72 hrs by MTT assay
# Format: functional, cell-based, U-373MG ATCC
# Conditions: Homo sapiens, U373 MG, 72 h
# In short: as §2
row,Compound,IC50 [µM]
1,O[C@@H]1CC=C2CCN3Cc4cc5c(cc4[C@H]1[C@@H]23)OCO5 [CARANINE],> 10
2,CC(=O)O[C@H]1[C@H]2c3cc4c(cc3CN3CCC(=C[C@@H]1O)[C@H]23)OCO4,> 10
3,O[C@H]1[C@H]2c3cc4c(cc3CN3CCC(=C[C@H]1O)[C@H]23)OCO4,> 10
4,O=C1c2cc3c(cc2[C@@H]2[C@H](O)[C@@H](O)C[C@H]4CCN1[C@H]42)OCO3,> 10
5,CC(=O)O[C@H]1C=C2CCN3Cc4cc5c(cc4[C@H]([C@@H]1O)[C@@H]23)OCO5,> 10
6,C1=C2CCN3Cc4cc5c(cc4[C@H]([C@@H]4O[C@H]14)[C@@H]23)OCO5,2.4
7,c1cc2c3c(c1)-c1cc4c(cc1CN3CC2)OCO4 [ANHYDROLYCORINE],5.1
8,O[C@H]1[C@H]2c3cc4c(cc3CN3CCC(=C[C@@H]1Cl)[C@H]23)OCO4,2.3

# Tested on: SK-MEL-28
# Assay: Growth inhibition of proapoptotic stimuli-resistant human SK-MEL-28 cells after 72 hrs by MTT assay
# Format: functional, cell-based
# Conditions: Homo sapiens, SK-MEL-28, 72 h
# In short: as §2
row,Compound,IC50 [µM]
1,O[C@@H]1CC=C2CCN3Cc4cc5c(cc4[C@H]1[C@@H]23)OCO5 [CARANINE],> 10
2,CC(=O)O[C@H]1[C@H]2c3cc4c(cc3CN3CCC(=C[C@@H]1O)[C@H]23)OCO4,> 10
3,O[C@H]1[C@H]2c3cc4c(cc3CN3CCC(=C[C@H]1O)[C@H]23)OCO4,> 10
4,O=C1c2cc3c(cc2[C@@H]2[C@H](O)[C@@H](O)C[C@H]4CCN1[C@H]42)OCO3,> 10
5,CC(=O)O[C@H]1C=C2CCN3Cc4cc5c(cc4[C@H]([C@@H]1O)[C@@H]23)OCO5,> 10
6,COC1=C[C@@H]2CCN3Cc4cc5c(cc4[C@@H]([C@H]23)[C@@H]1O)OCO5 [AMARBELLISINE],8.3
7,COc1cc2c(cc1O)[C@@H]1[C@H](O)[C@@H](O)C=C3CCN(C2)[C@H]31 [PSEUDOLYCORINE],> 10
8,C1=C2CCN3Cc4cc5c(cc4[C@H]([C@@H]4O[C@H]14)[C@@H]23)OCO5,9.5
9,c1cc2c3c(c1)-c1cc4c(cc1CN3CC2)OCO4 [ANHYDROLYCORINE],> 10
10,O[C@H]1[C@H]2c3cc4c(cc3CN3CCC(=C[C@@H]1Cl)[C@H]23)OCO4,> 10

# Tested on: B16-F10
# Assay: Growth inhibition of proapoptotic stimuli-sensitive mouse B16F10 cells after 72 hrs by MTT assay
# Format: functional, cell-based
# Conditions: Mus musculus, B16-F10, 72 h
# In short: as §2
row,Compound,IC50 [µM]
1,O[C@@H]1CC=C2CCN3Cc4cc5c(cc4[C@H]1[C@@H]23)OCO5 [CARANINE],> 10
2,CC(=O)O[C@H]1[C@H]2c3cc4c(cc3CN3CCC(=C[C@@H]1O)[C@H]23)OCO4,> 10
3,O[C@H]1[C@H]2c3cc4c(cc3CN3CCC(=C[C@H]1O)[C@H]23)OCO4,> 10
4,O=C1c2cc3c(cc2[C@@H]2[C@H](O)[C@@H](O)C[C@H]4CCN1[C@H]42)OCO3,> 10
5,CC(=O)O[C@H]1C=C2CCN3Cc4cc5c(cc4[C@H]([C@@H]1O)[C@@H]23)OCO5,> 10
6,COC1=C[C@@H]2CCN3Cc4cc5c(cc4[C@@H]([C@H]23)[C@@H]1O)OCO5 [AMARBELLISINE],6.7
7,COc1cc2c(cc1O)[C@@H]1[C@H](O)[C@@H](O)C=C3CCN(C2)[C@H]31 [PSEUDOLYCORINE],7.5
8,C1=C2CCN3Cc4cc5c(cc4[C@H]([C@@H]4O[C@H]14)[C@@H]23)OCO5,4.6
9,c1cc2c3c(c1)-c1cc4c(cc1CN3CC2)OCO4 [ANHYDROLYCORINE],> 10
10,O[C@H]1[C@H]2c3cc4c(cc3CN3CCC(=C[C@@H]1Cl)[C@H]23)OCO4,6.9
